{
  "source": "paper PMC6007853",
  "about": "(Biochemistry, 2018)",
  "key": {"Kv1.4": {"biological_target": "Kv1.4 (Homo sapiens, UniProt P22459)", "sequence (P22459 whole entry)": "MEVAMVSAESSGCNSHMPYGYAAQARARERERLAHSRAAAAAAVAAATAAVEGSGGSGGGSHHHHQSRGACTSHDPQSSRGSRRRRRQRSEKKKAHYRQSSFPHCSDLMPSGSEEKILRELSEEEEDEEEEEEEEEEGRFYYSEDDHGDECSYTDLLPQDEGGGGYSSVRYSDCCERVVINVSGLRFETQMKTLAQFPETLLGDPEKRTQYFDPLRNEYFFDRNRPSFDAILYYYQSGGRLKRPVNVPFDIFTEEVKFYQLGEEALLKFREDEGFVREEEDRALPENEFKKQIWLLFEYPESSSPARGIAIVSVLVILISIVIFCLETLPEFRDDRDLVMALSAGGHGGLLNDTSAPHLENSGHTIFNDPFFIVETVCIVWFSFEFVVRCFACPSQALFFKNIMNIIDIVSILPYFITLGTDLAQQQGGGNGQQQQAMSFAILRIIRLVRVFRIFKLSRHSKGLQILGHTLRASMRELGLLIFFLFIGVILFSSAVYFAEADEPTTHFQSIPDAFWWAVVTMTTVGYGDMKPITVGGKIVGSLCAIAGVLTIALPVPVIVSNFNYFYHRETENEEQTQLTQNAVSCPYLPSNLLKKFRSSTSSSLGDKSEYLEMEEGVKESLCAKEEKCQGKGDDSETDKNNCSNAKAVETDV", "format": "cell-based", "conditions": "for τact / τinact: voltage step from −100 mV to 0 mV, double exponential fit; for Kv1.4 / Kv channel inhibition (in words): highest concentrations tested", "summary_of_the_method": "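Kv1.4 expressed under tetracycline induction in a CHO-K1 line and recorded by automated whole-cell voltage clamp. Voltage steps went from −100 mV to 0 mV. A double exponential was fitted to current rise and decay to obtain τact and τinact. Kd values were fitted from these, n = 9, SEM. IC50 came from the best fit of peak-current inhibition ± standard deviation of the parameter fit.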"}, "[1]": {"test_system": "Gramicidin A (gA) channel", "test": "Gramicidin A based fluorescence quench assay", "format": "biochemical", "conditions": "highest concentration tested", "summary_of_the_method": "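ANTS was loaded into large unilamellar vesicles containing gramicidin A, and Tl+ was added to the suspension. Intravesicular ANTS quenching was followed over time, with nine individual repeats per trace. The initial quench rate gave the Tl+ influx rate. gA2 is the compound concentration that doubles that rate. Where gA2 was not obtained, the highest concentration tested is given.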"}},
  "note": "“Also recorded” adds a separate entry of the source. Read-outs that look alike come from different tables or passages of the source.",
  "data": [
    {"smiles": "NCCc1c(SSc2[nH]c3cc(Br)ccc3c2CCN)[nH]c2cc(Br)ccc12", "note": "[1a, 6-bromo-2-mercaptotryptamine dimer]", "values": [
      {"measurement": "τact", "setting": "Kv1.4; 1.5 μM BrMT", "result": "2.54 ± 0.02"},
      {"measurement": "τinact", "setting": "Kv1.4; 1.5 μM BrMT", "result": "136.6 ± 0.6"},
      {"measurement": "τact", "setting": "Kv1.4; 3 μM BrMT", "result": "3.17 ± 0.03"},
      {"measurement": "τinact", "setting": "Kv1.4; 3 μM BrMT", "result": "181 ± 2"},
      {"measurement": "τact", "setting": "Kv1.4; 6 μM BrMT", "result": "4.2 ± 0.4"},
      {"measurement": "τinact", "setting": "Kv1.4; 6 μM BrMT", "result": "300 ± 20"},
      {"measurement": "Kv1.4 / Kv channel inhibition (in words)", "setting": "Kv1.4", "result": "strongly inhibit"}
    ]},
    {"smiles": "Cc1ccc2c(CCN)c(SSc3[nH]c4cc(C)ccc4c3CCN)[nH]c2c1", "note": "[compound 7]", "values": [
      {"measurement": "Kv1.4 / Kv channel inhibition (in words)", "setting": "Kv1.4", "result": "strongly inhibit"}
    ]},
    {"smiles": "NCCc1c(SSc2[nH]c3ccc(Br)cc3c2CCN)[nH]c2ccc(Br)cc12", "note": "[compound 8]", "values": [
      {"measurement": "Kv1.4 / Kv channel inhibition (in words)", "setting": "Kv1.4", "result": "strongly inhibit"},
      {"measurement": "gA assay activity / bilayer perturbation (in words)", "setting": "[1]", "result": "complete inactivity; also recorded: does not perturb bilayers"}
    ]},
    {"smiles": "NCCc1c(COCc2[nH]c3cc(Br)ccc3c2CCN)[nH]c2cc(Br)ccc12", "note": "[compound 14]", "values": [
      {"measurement": "Kv1.4 / Kv channel inhibition (in words)", "setting": "Kv1.4", "result": "strongly inhibit"},
      {"measurement": "IC50", "setting": "Kv1.4; read-out: IC50 (potency against Kv1.4)", "result": 2.7, "unit": "µM"}
    ]}
  ]
}
